Measurements pooled from the literature.
Protocols differ between the studies behind these lines.
PRMT3: Protein arginine N-methyltransferase 3 (PRMT3, Homo sapiens, UniProt O60678)
NTRK1: High affinity nerve growth factor receptor (NTRK1, Homo sapiens, UniProt P04629)

SMILES | target | assay | test system | setting | IC50 [µM]
CC[C@@H](C(=O)Nc1ccc(C(N)=O)c(F)c1)n1cc(OC)c(-c2cc(Cl)ccc2-n2cc(C(F)(F)F)nn2)cc1=O | Coagulation factor IX (F9, Homo sapiens, UniProt P00740) | enzyme activity, inhibitor | – | – | 2.2
N=C(NCCCSC[C@H]1O[C@@H](n2cnc3c(NCCCc4ccccc4)ncnc32)[C@H](O)[C@@H]1O)NCC1CCCCC1 | PRMT3 | enzyme activity, inhibitor, fluorescence | – | – | > 100
CN1C(=O)c2c(nn(Cc3ccc(-c4cccc(F)n4)cc3)c2Nc2ccccc2)N2C1=N[C@@H]1CCC[C@@H]12 | High affinity 3',5'-cyclic-AMP phosphodiesterase 7A (PDE7A, Homo sapiens, UniProt Q13946) | enzyme activity, inhibitor | – | – | > 0.1
CN1CCN(c2ccc(Nc3ncc4cc(C#N)c(=O)n(C5CCCC5)c4n3)cc2)CC1 | Tyrosine-protein kinase Lyn (LYN, Homo sapiens, UniProt P07948) | enzyme activity, inhibitor | – | – | 0.0358
CCn1ncc2c1-c1cnc(N)c(c1)O[C@H](C)c1cc(F)ccc1-c1nn(C)nc1C2 | NTRK1 | enzyme activity, inhibitor, radiometric | – | – | 0.144
O=C(Cc1cccs1)N[C@@H]1C(=O)N2C(C(=O)[O-])=C(C[n+]3ccccc3)CS[C@H]12 | Rhomboid protease AarA (Providencia stuartii, UniProt P46116) | enzyme activity, inhibitor, fluorescence | – | – | 18
O=C(O)CCc1nc(-c2ccccc2)c(-c2ccccc2)o1 | Solute carrier family 22 member 6 (SLC22A6, Homo sapiens, UniProt Q4U2R8) | transporter uptake, inhibitor | – | – | 0.891
Nc1ncnc2c1ncn2[C@@H]1O[C@H](CSCCNC(=O)Nc2ccc(Cl)cc2)[C@@H](O)[C@H]1O | PRMT3 | enzyme activity, inhibitor, fluorescence | – | – | 22
Fc1ccc(CN(CC(F)(F)F)C2CCN(CCCc3c[nH]c4ccc(Cn5cncn5)cc34)CC2)cc1 | Voltage-dependent T-type calcium channel subunit alpha-1I (CACNA1I, Homo sapiens, UniProt Q9P0X4) | ion current, patch clamp | – | – | 0.0007
O=C(O)CSc1nnc(Br)n1-c1ccc(C2CC2)c2ccccc12 | Broad substrate specificity ATP-binding cassette transporter ABCG2 (ABCG2, Homo sapiens, UniProt Q9UNQ0) | transporter uptake, inhibitor | Caco-2 | 2 h | > 3000
O=c1oc2c(cc1O)oc(=O)c1cc(O)c(O)c(O)c12 | L-lactate dehydrogenase A chain (LDHA, Homo sapiens, UniProt P00338) | enzyme activity, inhibitor | – | pH 7.4 | 104
CC1=C[C@@]2(C[C@H](C)[C@H]3CC=C(CO)C(=O)[C@@H]3O2)OC1=O | Tyrosine-protein phosphatase non-receptor type 1 (PTPN1, Homo sapiens, UniProt P18031) | enzyme activity, inhibitor | – | – | 41.1
C=CC(=O)Nc1cc(Nc2nccc(Nc3cc(Cl)c(F)cc3C(C)(C)O)n2)c(OC)cc1N1CC[C@@H](N(C)C)C1 | NTRK1 | enzyme activity, inhibitor | – | with preincubation | > 10
O=C(/C=C/c1ccc(O)cc1)c1ccc(O)cc1O | Amine oxidase [flavin-containing] A (MAOA, Homo sapiens, UniProt P21397) | enzyme activity, inhibitor | – | – | 22.7
CC1(C)C(/C=C/C=C2/N(CCCc3ccccc3)c3ccc(Cl)cc3C2(C)C)=[N+](CCCc2ccccc2)c2ccc(Cl)cc21 | Protein arginine N-methyltransferase 5 (PRMT5, Homo sapiens, UniProt O14744) | enzyme activity, inhibitor, radiometric | – | – | 2.19
CCOCc1nc(O)c(-c2nnc(Cc3ccc(Cl)cn3)o2)c(O)c1-c1c(OC)cccc1OC | Histamine H2 receptor (HRH2, Homo sapiens, UniProt P25021) | ligand displacement, radioligand | – | – | > 30
Nc1ncnc2c1ncn2[C@@H]1O[C@H](CSCCNC(=O)Nc2ccccc2)[C@@H](O)[C@H]1O | PRMT3 | enzyme activity, inhibitor, fluorescence | – | – | 1.9
CNC(=O)c1cc2c(Oc3ccc(NC(=O)C4(C(=O)Nc5ccc(F)cc5)CC4)cc3)ccnc2cc1OC | Homeodomain-interacting protein kinase 4 (HIPK4, Homo sapiens, UniProt Q8NE63) | enzyme activity, inhibitor, radiometric | – | – | 0.003
CCN(CC)CCCOc1cc2cc3c(cc2c2nc(OC)c4cc(OC)c(OC)cc4c12)OCO3 | Tyrosyl-DNA phosphodiesterase 1 (TDP1, Homo sapiens, UniProt Q9NUW8) | enzyme activity, inhibitor, fluorescence | – | – | 5.4
